# Compound activity deposited in PubChem BioAssay by several laboratories.
# Beta2AR agonist = beta2AR agonists driving receptor internalization, primary screen, cell-based, FAP fluorogen, flow cytometry; Beta-2 adrenergic receptor (Homo sapiens), P07550; Am2.2-beta2AR cells; response, % (test concentration not listed); actives 0.43% (n = 340,000);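 active = response above a set limit, near 3 SD of response in nonfluorescent compounds, cut at about 42% in these data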
# Target sequence (P07550 whole entry, looked up): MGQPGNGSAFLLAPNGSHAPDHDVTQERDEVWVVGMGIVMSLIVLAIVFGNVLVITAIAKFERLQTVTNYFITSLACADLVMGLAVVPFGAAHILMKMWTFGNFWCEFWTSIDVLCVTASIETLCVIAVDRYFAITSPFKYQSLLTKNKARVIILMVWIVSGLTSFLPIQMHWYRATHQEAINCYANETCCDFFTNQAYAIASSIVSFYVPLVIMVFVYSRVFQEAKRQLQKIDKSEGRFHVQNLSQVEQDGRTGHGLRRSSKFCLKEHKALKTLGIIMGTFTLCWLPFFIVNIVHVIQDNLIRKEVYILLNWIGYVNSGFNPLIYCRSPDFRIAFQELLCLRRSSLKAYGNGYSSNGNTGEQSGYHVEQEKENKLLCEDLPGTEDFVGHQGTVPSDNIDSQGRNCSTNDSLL
# TAAR1 antag = human TAAR1 antagonists, primary screen, Fluo-8 calcium fluorescence, CHO RD-HGA16 cells; antagonist; AID 624466, 2012; actives 1.5% (n = 360,000); inhibition, % at 3 µM; Trace amine-associated receptor 1 (Homo sapiens), Q96RJ0;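 active = inhibition above a per-plate cutoff, the mean inhibition of test compounds on that plate plus 3 SD, cut at about 49% in these data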
#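 Assay system: RD-HGA16 CHO cells with stable hTAAR1 and Gα16 / Reagent: EC80 β-phenethylamine stimulus / Doses: 3 µM, single point / Timing: dye loading 75 min at 37 °C, then 30 min room temperature / Measured by: Fluo-8 intracellular calcium dye fluorescence, real-time kinetic reads / Controls: vehicle wells and EC80 agonist wells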
# m5-HT2A agonist = mouse Htr2a agonists via beta-arrestin recruitment, primary screen, cell-based, luminescence | 5-hydroxytryptamine receptor 2A (Mus musculus), P35363 | actives 0.66% (n = 360,000) | CHO-K1 mHTR2A beta-arrestin complementation; percent of 30 µM serotonin response | activation, % at 7.6 µM | AID 624169, 2012;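 active = activation above a run cutoff, the mean activation of all tested compounds plus 3 SD, cut at about 14% in these data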
# MC4R antag cAMP = MC4R antagonists of cAMP signaling, primary screen, cell-based, TR-FRET, antagonist arm of biased-ligand search | Melanocortin receptor 4 (Homo sapiens), P32245 | actives 0.48% (n = 360,000) | AID 540295, 2011 | inhibition, % at 6.5 µM | MC4R-expressing cells, MTII-stimulated cAMP, LANCE TR-FRET;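 active = inhibition above its plate's cutoff, the mean of tested wells on that plate plus 3 SD, cut at about 29% in these data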
#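 System: U2OS cells stably expressing human melanocortin 4 receptor (MC4R). Reagent: Melanotan II challenge after compound preincubation. Doses: 6.5 µM. Times: 30-min compound, 1-h challenge, 1-h detection, room temperature. Measured by: TR-FRET with Eu-cAMP and labeled anti-cAMP, 671 nm. Replicates: singlicate.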
# MC4R barr agon = MC4R agonists recruiting beta-arrestin, primary screen, cell-based, luminescence, agonist arm of biased-ligand search; AID 540308, 2011; activation, % at 8.9 µM; Melanocortin receptor 4 (Homo sapiens), P32245; U2OS MC4R beta-arrestin complementation; percent of melanotan II response, DMSO zero; actives 0.98% (n = 360,000);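 active = activation above a per-plate cutoff, the mean activation of sample wells on that plate plus 3 SD, cut at about 8% in these data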
# TAAR1 agonist = human TAAR1 agonists, primary screen, Fluo-8 calcium fluorescence, CHO RD-HGA16 cells. vehicle wells 0%, saturating PEA agonist 100%. activation, % at 3 µM. Trace amine-associated receptor 1 (Homo sapiens), Q96RJ0. actives 0.99% (n = 360,000). AID 624467, 2012;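 active = activation above the mean activation of all test compounds in the run plus 3 SD, cut at about 38% in these data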
#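 Assay system – CHO-derived RD-HGA16 cells with stable Gα16 and human TAAR1 · Compound dosing – one-point dosing at 3 µM (nominal) · Incubation – 17-24 h seeding, 75 min 37 °C dye, 30 min RT · Measured by – kinetic Fluo-8 calcium fluorescence · Control set – DMSO vehicle as 0%, PEA at EC100 as 100% · Repeats – single well for each compound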
# A number is an active result; . = inactive; / = not tested or not shown. A selection: hits, their analogues and other compounds. The true share with any hit is near 4.3%.
SMILES,Beta2AR agonist,TAAR1 antag,m5-HT2A agonist,MC4R antag cAMP,MC4R barr agon,TAAR1 agonist
Cc1ccc(C(=O)NNC(=S)NC(=O)c2ccc(Cl)cc2)cc1,.,108.4,.,.,.,146.4
Cc1cc(C)cc(OC(=O)CS(=O)c2ccc(C(F)(F)F)cc2[N+](=O)[O-])c1 (configuration not stated),52,.,.,.,.,.
CC(C)COc1ccc(-c2nn(-c3ccccc3)cc2C(=O)Nc2nccs2)cc1,.,72.7,.,.,.,.
O=C(Nc1ccc(C(=O)N2CCOCC2)cc1)c1cc(-c2cccnc2)nc2ccc(Br)cc12,.,53,.,.,.,.
CCOc1ccccc1-n1nnnc1SCC(=O)N1CCCC1=O,.,.,.,.,.,.
CC(C)CC(N)c1csc(Nc2ccc(C(=O)c3ccccc3)cc2)n1 (configuration not stated),/,.,.,.,.,41.0
CCCc1cc(=O)[nH]c(SCC(=O)NCCC2=CCCCC2)n1,.,.,.,.,.,.
COc1cc(-c2cc(C(=O)N(C)Cc3ccccc3)c3ccccc3n2)cc(OC)c1OC,.,.,.,.,.,.
COc1ccc(N=C2SC(CC(=O)Nc3ccccc3)C(=O)N2Cc2ccco2)cc1 (configuration not stated),.,.,.,.,8.3,.
CN1CCN(CCCNC(=O)c2ccc(/C=C3\Sc4ccccc4N(Cc4ccccc4F)C3=O)cc2)CC1,88,.,.,.,8.9,.
COc1ccc(OC)c(N(CC(=O)NCCSCc2ccco2)S(=O)(=O)c2ccccc2)c1,.,.,.,.,.,.
CC(C)C1=CC2C3C(=O)N(c4ccccc4)C(=O)C3C1C(=O)C2(C)O (configuration not stated),/,.,/,/,/,.
O=c1c2ccccc2sn1-c1cc(S(=O)(=O)N2CCOCC2)ccc1N1CCOCC1,.,.,.,.,.,87
CSc1ccc(S(=O)(=O)Nc2ccc(F)cc2)cc1,.,.,.,.,.,39
O=C(CNc1ccc(C(F)(F)F)cc1)Nc1cccc(S(=O)(=O)N2CCCCC2)c1,/,.,.,.,.,.
CC(C)Cn1c(N)c(C(=O)COC(=O)CCNS(=O)(=O)c2ccccc2)c(=O)n(C)c1=O,.,51,.,.,.,.
COc1ccc(NC(=O)C2CCCN(C(=O)Nc3ccc(OC)cc3)C2)cc1 (configuration not stated),.,.,.,.,.,.
COc1ccccc1/C=N/OCc1ccc(C#N)cc1,.,.,.,.,.,.
O=C(O)c1ccc(Nc2nc(-c3ccccc3)cs2)cc1,.,.,.,.,.,38
N#C/C(=C\c1ccc(N2CCCCC2)o1)C(N)=O,.,.,.,.,.,.
Cc1nn(-c2ccccc2)c(C)c1NC(=O)COC(=O)c1cccc(OC(F)F)c1,.,54.9,.,.,.,.
CCCCNc1ccc(C(F)(F)F)cc1S(=O)(=O)NCCc1ccc(F)cc1,.,50,.,.,.,.
O=C1C=CC(=O)N1Cc1ccccc1,.,.,17.7,.,.,.
Cc1nnc(SCC(=O)N/N=C/c2cn(-c3ccccc3)nc2-c2ccccc2)n1-c1ccccc1,64.2,.,.,.,.,.
COc1ccc(CCNC(=O)c2sc3cc(C)ccc3c2Cl)cc1,.,.,.,.,9.4,.
SMILES,Beta2AR agonist,TAAR1 antag,m5-HT2A agonist,MC4R antag cAMP,MC4R barr agon,TAAR1 agonist
COc1ccc(CC(=O)Nc2cccc(S(=O)(=O)N3CCCCCC3)c2)cc1OC,.,.,.,.,.,.
Cn1cc(/C=C2\SC(=O)N(c3ccc(O)cc3)C2=O)c2ccccc21,.,.,.,.,.,.
CCOC(=O)N1CCc2c(sc3c2C(=O)NC(c2ccccc2)N3)C1 (configuration not stated),.,/,.,.,9.0,/
CCC(=O)Nc1cccc(C(=O)/C=C/c2ccccc2)c1,54.0,.,.,.,.,.
CC(C)(C)NC(=O)COC(=O)c1ccccc1Nc1ccc(SC(F)F)cc1,.,51,.,.,.,.
COc1ccc(C(=O)CC(=O)C(=O)Nc2cc(C)ccc2C)cc1,.,.,.,.,.,.
O=C(CCN1C(=O)/C(=C/c2ccccc2Cl)SC1=S)NC1CCCC1,.,.,.,.,.,.
Cc1ccc(S(=O)(=O)N2CCOCC2)cc1NC(=O)COC(=O)CNC(=O)c1ccccc1,.,.,.,.,.,.
Cc1ccc(OCCNc2ccc(C(F)(F)F)cc2[N+](=O)[O-])cc1,.,.,.,.,.,.
COc1ccc([C@H]2CC(=O)C=C(c3cccc(C(C)C)c3)C2)cc1OC,.,66,.,.,.,.
COc1ccc([C@H]2CC(=O)C=C(c3ccc4ccccc4c3)C2)cc1OC,.,.,.,.,.,.
CCOc1ccc(NC(=O)CN(C)C(=O)c2cc(-c3ccc(OC)cc3)nc3ccccc23)cc1OCC,.,56,.,.,.,.
CN(CC(=O)Nc1ccc(Cl)cc1F)C1=NS(=O)(=O)c2ccccc21,.,.,.,.,.,.
O=C(Nc1ccc2c(c1)CCC2)c1cc2ccccc2o1,.,.,.,.,.,.
O=C1/C(=C\c2ccc(O)c(O)c2)SC(=S)N1Cc1ccccc1,.,.,.,.,.,38
CSCCC(C(=O)NCc1ccccc1)n1c(-c2ccc3c(c2)CCO3)nc2ccccc21 (configuration not stated),/,.,.,/,/,.
CC(C)CC1C(=O)N(Cc2cn(CCC3OCCO3)nn2)CCS(=O)(=O)N1Cc1ccc(-c2cccc(N(C)C)c2)cc1 (configuration not stated),/,52.0,.,.,.,.
Cc1cc(OCCCC(=O)Nc2cccc(-n3cnnn3)c2)ccc1Cl,.,59.9,.,.,.,.
CC(=O)Nc1ccc(Nc2nc(-c3cc4ccccc4oc3=O)cs2)cc1,.,55,.,.,.,.
CCOC(=O)/C=C/C(=O)OCC(=O)NCc1ccccc1,43.9,.,.,.,.,.
CC(C)(C)c1cc(C(=O)NN)n(Cc2ccc(F)cc2)n1,.,.,.,.,.,.
